In experiment [1] the test system is CCRF-CEM. The experiment can be described thus: Ratio of IC50 for Taxol-resistant human CCRF-CEM cells to IC50 for human CCRF-CEM cells.
Experiment [2] is described as follows: Cytotoxicity against human OECM1 cells after 72 hrs by Alamar blue assay. Type of experiment: functional, cell-based. Conditions: OECM1, 72 h. The essentials:
(§1)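 H1299, PC3, OECM1 and U87 cells exposed 72 h to six or seven drug concentrations. Alamar blue added for 6 h at 37 °C; absorbance read at 570 and 600 nm. IC50 obtained from dose-effect data by the median-effect principle.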
For orientation: Alamar Blue is a resazurin reagent that responds to reducing activity.

Experiment [3] is described as follows: Cytotoxicity against human U87 cells after 72 hrs by Alamar blue assay. It is filed as functional, cell-based, U-87MG ATCC. Conditions: U-87 MG. In a few lines:
as §1

The test system of experiment [4] is CCRF-CEM. The experiment can be described thus: Cytotoxicity against vinblastine-resistant human CCRF-CEM cells after 72 hrs by XTT assay. Type of experiment: functional, cell-based. In a few lines: (§2)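 Leukemic CCRF-CEM and its Taxol- and vinblastine-resistant sublines exposed 72 h to six or seven drug concentrations. XTT with phenazine methosulfate added for 6 h at 37 °C; absorbance read at 450 and 630 nm. IC50 obtained from dose-effect data by the median-effect principle.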
For orientation: Tetrazolium dyes change colour on reduction, which living cells bring about.

Experiment [5] is described as follows: Cytotoxicity against human H1299 cells after 72 hrs by Alamar blue assay. As to conditions: NCI-H1299, 72 h. It is filed as functional, cell-based. In a few lines: as §1
The subject of experiment [6] is CCRF-CEM. The experiment in a line: Cytotoxicity against Taxol-resistant human CCRF-CEM cells after 72 hrs by XTT assay. Type of experiment: functional, cell-based. In a few lines: as §2
In experiment [7] the test system is PC-3. The experiment can be described thus: Cytotoxicity against human PC3 cells after 72 hrs by Alamar blue assay. It is filed as functional, cell-based. As to conditions: PC-3, 72 h. In a few lines:
as §1

For experiment [8], the system named is MX1. The experiment in a line: Cytotoxicity against human MX1 cells after 72 hrs by SRB assay. Type of experiment: functional, cell-based. Conditions: MX1, 72 h. In a few lines:
(§3)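 MX-1 breast and HCT-116 colon carcinoma cells exposed 72 h to six or seven drug concentrations. Growth measured by SRB assay with microplate absorbance. IC50 obtained from dose-effect data by the median-effect principle.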
(In general: The SRB assay estimates cell density from bound dye.)

For experiment [9], the system named is CCRF-CEM. The experiment can be described thus: Cytotoxicity against human CCRF-CEM cells after 72 hrs by XTT assay. Type of experiment: functional, cell-based. The essentials:
as §2

For experiment [10], the system named is HCT-116. The experiment in a line: Cytotoxicity against human HCT116 cells after 72 hrs by SRB assay. Type of experiment: functional, cell-based. Conditions: HCT-116, 72 h. In a few lines: as §3

26 molecules from ChEMBL document CHEMBL1641600, “Novel bifunctional alkylating agents, 5,10-dihydropyrrolo[1,2-b]isoquinoline derivatives, synthesis and biological activity” (Bioorg Med Chem, 2011) can be followed below.

As to `CC[C@]1(O)C[C@@H]2CN(CCc3c([nH]c4ccccc34)[C@@](C(=O)OC)(c3cc4c(cc3OC)N(C)[C@H]3[C@@](O)(C(=O)OC)[C@H](OC(C)=O)[C@]5(CC)C=CCN6CC[C@]43[C@@H]65)C2)C1` [VINBLASTINE], in [1], the “Ratio IC50” value worked out at 106.2.

By IC50 is commonly meant the point on the concentration scale where inhibition reaches its midpoint. Read a high IC50 as weaker potency. With `CC(C)NC(=O)OCc1c(COC(=O)NC(C)C)c(-c2ccc(Cl)cc2)n2c1Cc1ccccc1C2`, the IC50 was determined as 26100 nM in [2]; 22700 nM in [3]; 570 nM in experiment [4]; 25200 nM in experiment [5]; 630 nM in experiment [6]; 9970 nM in [7]. For the same molecule, the IC50 in experiment [8] was found to be 1700 nM; in [9] it was 540 nM; in experiment [10], 690 nM. Moreover, in experiment [1], the “Ratio IC50” value was 1.16.

As to `CC(C)NC(=O)OCc1c(COC(=O)NC(C)C)c(-c2ccc(Cl)c(Cl)c2)n2c1Cc1ccccc1C2`, the 50% inhibitory concentration (IC50) in experiment [4] came to 1350 nM; in experiment [6] it was 2470 nM; in [9], 3550 nM. Moreover, the “Ratio IC50” value in [1] amounted to 0.69.

On to `CCNC(=O)OCc1c(COC(=O)NCC)c(-c2ccc(OC)cc2)n2c1Cc1ccccc1C2`, for which the 50% inhibitory concentration (IC50) came to 10500 nM in experiment [2]; 17100 nM in experiment [3]; 350 nM in experiment [4]; 27600 nM in experiment [5]; 220 nM in [6]; 18500 nM in experiment [7]. Besides, the results for the IC50 in experiment [8], in experiment [9] and in experiment [10] were 1270 nM, 370 nM and 750 nM, respectively. Besides, the “Ratio IC50” value in experiment [1] is given as 0.58.

For the molecule `CCNC(=O)OCc1c(COC(=O)NCC)c(-c2ccc(F)c(F)c2)n2c1Cc1ccccc1C2`, the IC50 came out at 670 nM in [4], 1250 nM in experiment [6] and 2080 nM in [9]. Further, the “Ratio IC50” value in experiment [1] stood at 0.6.

As to `CNC(=O)OCc1c(COC(=O)NC)c(-c2ccc(F)c(F)c2)n2c1Cc1ccccc1C2`, the IC50 turned out to be 470 nM in experiment [4]; 450 nM in experiment [6]; 2730 nM in experiment [8]; 490 nM in experiment [9]; 360 nM in experiment [10]. Further, in experiment [1], the “Ratio IC50” value stood at 0.91.

With `CNC(=O)OCc1c(COC(=O)NC)c2n(c1C)Cc1ccccc1C2`, the half-inhibitory concentration (IC50) turned out to be 80 nM in experiment [4]; 110 nM in [6]; 1680 nM in experiment [8]; 130 nM in [9]; 1170 nM in [10]. Also, in [1], the “Ratio IC50” value worked out at 0.86.

On to `OCc1c(CO)c(-c2ccc(Cl)c(Cl)c2)n2c1Cc1ccccc1C2`, for which the concentration for half-maximal inhibition (IC50) in experiment [4] turned out to be 6420 nM; in experiment [6] it was 4820 nM; in [9], 8440 nM. Further, the “Ratio IC50” value in experiment [1] came out at 0.57.

In the case of `CCNC(=O)OCc1c(COC(=O)NCC)c(-c2ccccc2)n2c1Cc1ccccc1C2`, the concentration for half-maximal inhibition (IC50) is 230 nM in experiment [4], 260 nM in experiment [6] and 260 nM in experiment [9]. Moreover, in experiment [1], the “Ratio IC50” value worked out at 1.01.

`COc1cc(-c2c(CO)c(CO)c3n2Cc2ccccc2C3)cc(OC)c1OC`: the results for the half-inhibitory concentration (IC50) in experiment [4], in [6] and in experiment [9] were 2780 nM, 2880 nM and 1970 nM, respectively. Moreover, the “Ratio IC50” value in experiment [1] turned out to be 1.45.

`CCc1c(CO)c(CO)c2n1Cc1ccccc1C2`: the results for the IC50 in experiment [4], in experiment [6] and in experiment [9] were 190 nM, 210 nM and 180 nM, respectively. For the same molecule, in experiment [1], the “Ratio IC50” value turned out to be 1.15.

For `CCNC(=O)OCc1c(COC(=O)NCC)c(-c2ccc(OC)c(OC)c2)n2c1Cc1ccccc1C2`, the 50% inhibitory concentration (IC50) in experiment [4] was 650 nM; in [6], 810 nM; in [9], 1070 nM. For the same molecule, the “Ratio IC50” value in experiment [1] was determined as 0.75.

Consider `CNC(=O)OCc1c(COC(=O)NC)c(-c2ccc(OC)cc2)n2c1Cc1ccccc1C2`, for which the half-maximal inhibitory concentration (IC50) in [4] worked out at 90 nM; in [6] it was 130 nM; in experiment [8] it was 1330 nM; in [9], 180 nM; in [10] it was 1070 nM. The “Ratio IC50” value in [1] came to 0.72.

On to `CC(C)NC(=O)OCc1c(COC(=O)NC(C)C)c(-c2ccccc2)n2c1Cc1ccccc1C2`, for which the values for the half-inhibitory concentration (IC50) in [4], in [6] and in experiment [9] were 250 nM, 230 nM and 450 nM, respectively. In addition, in experiment [1], the “Ratio IC50” value is given as 0.5.

In the case of `CC(=O)O[C@H]1C(=O)[C@@]2(C)[C@H]([C@H](OC(=O)c3ccccc3)[C@]3(O)C[C@H](OC(=O)[C@H](O)[C@@H](NC(=O)c4ccccc4)c4ccccc4)C(C)=C1C3(C)C)[C@]1(OC(C)=O)CO[C@@H]1C[C@@H]2O` [PACLITAXEL], the “Ratio IC50” value in experiment [1] is given as 330.

`CNC(=O)OCc1c(COC(=O)NC)c(-c2ccc(Cl)cc2)n2c1Cc1ccccc1C2`: the concentration for half-maximal inhibition (IC50) in [4] was 160 nM; in [6], 220 nM; in experiment [8] it was 1180 nM; in [9] it was 190 nM; in experiment [10], 40 nM. In [1], the “Ratio IC50” value is reported as 1.18.

`CCNC(=O)OCc1c(COC(=O)NCC)c(-c2cc(OC)c(OC)c(OC)c2)n2c1Cc1ccccc1C2`: the concentration for half-maximal inhibition (IC50) is 3130 nM in experiment [4], 2140 nM in experiment [6] and 1410 nM in experiment [9]. Also, in experiment [1], the “Ratio IC50” value worked out at 1.52.

On to `CCNC(=O)OCc1c(COC(=O)NCC)c(-c2ccc(Cl)c(Cl)c2)n2c1Cc1ccccc1C2`, for which the half-inhibitory concentration (IC50) in experiment [4] was 1190 nM; in [6] it was 900 nM; in [9], 2370 nM. Besides, in [1], the “Ratio IC50” value is on record as 0.38.

On to `COc1ccc(-c2c(CO)c(CO)c3n2Cc2ccccc2C3)cc1OC`, for which the IC50 came out at 620 nM in [4], 760 nM in experiment [6] and 1100 nM in experiment [9]. Moreover, in [1], the “Ratio IC50” value is reported as 0.69.

`OCc1c(CO)c(-c2ccccc2)n2c1Cc1ccccc1C2`: the IC50 came out at 290 nM in experiment [4], 500 nM in experiment [6] and 510 nM in experiment [9]. The “Ratio IC50” value in experiment [1] amounted to 0.99.

For `COc1cc(-c2c(COC(=O)NC(C)C)c(COC(=O)NC(C)C)c3n2Cc2ccccc2C3)cc(OC)c1OC`, the concentration for half-maximal inhibition (IC50) worked out at 1420 nM in experiment [4], 1200 nM in experiment [6] and 890 nM in experiment [9]. In [1], the “Ratio IC50” value worked out at 1.35.

For the molecule `COc1ccc(-c2c(COC(=O)NC(C)C)c(COC(=O)NC(C)C)c3n2Cc2ccccc2C3)cc1OC`, the IC50 in experiment [4] stood at 770 nM; in experiment [6], 600 nM; in experiment [9], 1290 nM. For the same molecule, the “Ratio IC50” value in experiment [1] is given as 0.46.

For `CCNC(=O)OCc1c(COC(=O)NCC)c2n(c1CC)Cc1ccccc1C2`, the IC50 came out at 240 nM in experiment [4], 210 nM in experiment [6] and 440 nM in experiment [9]. Also, the “Ratio IC50” value in experiment [1] is 0.48.

With `CCc1c(COC(=O)NC(C)C)c(COC(=O)NC(C)C)c2n1Cc1ccccc1C2`, the 50% inhibitory concentration (IC50) was determined as 180 nM in experiment [4], 320 nM in experiment [6] and 570 nM in experiment [9]. Besides, the “Ratio IC50” value in experiment [1] was determined as 0.56.

For the molecule `OCc1c(CO)c(-c2ccc(F)c(F)c2)n2c1Cc1ccccc1C2`, the IC50 in experiment [4] was 950 nM; in [6] it was 1260 nM; in experiment [8] it was 6990 nM; in experiment [9], 1140 nM; in experiment [10] it was 3210 nM. In addition, in experiment [1], the “Ratio IC50” value amounted to 1.11.

Regarding `CC(C)NC(=O)OCc1c(COC(=O)NC(C)C)c(-c2ccc(F)c(F)c2)n2c1Cc1ccccc1C2`, the IC50 in experiment [4] came out at 610 nM; in [6], 780 nM; in experiment [9], 1330 nM. Also, the “Ratio IC50” value in experiment [1] was 0.58.
